Test results published in article PMC4743058 (Genes & Development, 2016).
Where a SMILES comes first, the peptide text is derived from it. The star is where a group is joined. Cbz = O=C(OCc1ccccc1)*

Assays:
[1] = system: Hs-p53; test: Hs-p53 degradation in p53/Mdm2 double-knockout cells; format: cell-based, human; expressed in mouse embryonic fibroblasts; conditions: 4 h before harvest, Western blot
[2] = system: Lj-p53; test: Lj-p53 degradation in p53/Mdm2 double-knockout cells; format: cell-based; conditions: 4 h before harvest, Western blot, lane 4
[3] = system: Hs-p53–HDM2^Nterm; test: In vitro pull-down of Hs-p53 by HDM2Nterm in presence of inhibitor; format: binding, human; conditions: in vitro translated proteins, inhibitor 30 min, Fig. 7A lanes 1–3
[4] = system: Hs-p53–Lj-Mdm2^Nterm; test: In vitro pull-down of Hs-p53 by Lj-Mdm2Nterm in presence of inhibitor; format: binding, human p53; lamprey (Lethenteron japonicum) Mdm2; conditions: in vitro translated proteins, inhibitor 30 min, Fig. 7A lanes 4–6
[5] = system: Lj-p53–Lj-Mdm2^Nterm; test: In vitro pull-down of Lj-p53 by Lj-Mdm2Nterm in presence of inhibitor; format: binding, lamprey (Lethenteron japonicum); conditions: Fig. 7A
Outline: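 Anti-HA antibody (1 µg per 10 µL Protein G beads, 1 h in PBST–3% BSA) captured in vitro translated HA-tagged Mdm2 N-terminal bait (30 min, rotating). Test compound was added at the required concentrations for 30 min, with DMSO as control. In vitro translated Flag-Lj-p53 was then added for 1 h. Beads were washed, and eluates were heated 5 min at 95°C, run on SDS-PAGE and immunoblotted with HRP anti-Flag.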

Compound	block of Lj-Mdm2-mediated Hs-p53 degradation by proteasome inhibitor [1]	block of Lj-Mdm2-mediated Lj-p53 reduction by proteasome inhibitor [2]	block of binding of Hs-p53 to HDM2Nterm [3]	block of binding of Hs-p53 to Lj-Mdm2Nterm [4]	block of binding of Lj-p53 to Lj-Mdm2Nterm ([5]; in vitro translated proteins, inhibitor 30 min)	interaction with the p53-binding pocket in Lj-Mdm2Nterm ([5]; inferred from pull-down)
CC(C)C[C@@H](C=O)NC(=O)[C@H](CC(C)C)NC(=O)[C@H](CC(C)C)NC(=O)OCc1ccccc1 [MG132] (Cbz-Leu-Leu-Leu-aldehyde)	only partially blocked	partially blocked	–	–	–	–
Nutlin	–	–	could block the binding of Hs-p53 to HDM2^Nterm	not by Nutlin	not by Nutlin	interacts poorly, if at all
